Test results as given in ChEMBL document CHEMBL4028805, “Phenylthiazole Antibacterial Agents Targeting Cell Wall Synthesis Exhibit Potent Activity in Vitro and in Vivo against Vancomycin-Resistant Enterococci” (J Med Chem, 2017).
≈ marks a conversion by molar mass, not a printed value. Calls of active or inactive are those of the source.

Assays:
Enterococcus faecium [1] = assay: Bactericidal activity against vancomycin-resistant Enterococcus faecium ATCC 700221 at 4 times MIC after 24 hrs by time-kill assay; assay type: functional
Summary of the method: (§1)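 Late-log cells diluted to ~5 × 10^6 CFU/mL and exposed in triplicate to 4 × MIC, in TSB (E. faecalis HM-201) or BHI (E. faecium ATCC 700221) at 37 °C. Sampled at 0, 2, 4, 6, 8, 10, 12 and 24 h, diluted serially in PBS and plated on TSA or BHI agar. CFU/mL counted after 18–22 h. DMSO served as negative control.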

Enterococcus faecium [2] = assay: Bactericidal activity against Enterococcus faecium after 18 to 22 hrs by broth microdilution method; assay type: functional
Summary of the method: (§2)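 MBC determined after the broth microdilution MIC. 5 μL aliquots plated onto TSA (E. faecalis) or BHI agar (E. faecium) and incubated at 37 °C for 18–22 h. MBC is the concentration giving >99% reduction in cell count, reported as MBC50.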

Acinetobacter baumannii [3] = assay: Antibacterial activity against Acinetobacter baumanii ATCC 19606 after 18 to 22 hrs in presence of 1/4 times MIC colistin by broth microdilution method; assay type: functional; conditions: ATCC 19606 = CIP 70.34 = JCM 6841
Summary of the method: (§3)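 Broth microdilution per CLSI guidelines. Gram-negatives grown in TSB. Each strain tested alone and again with colistin at ¼ × MIC to permeabilize the outer membrane. Plates incubated at 37 °C for 18–22 h. MIC read as the lowest concentration showing no visible growth.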

Pseudomonas aeruginosa [4] = assay: Antibacterial activity against Pseudomonas aeruginosa ATCC 15442 after 18 to 22 hrs in presence of 1/4 times MIC colistin by broth microdilution method; assay type: functional; summary of the method: as §3
Enterococcus faecalis [5] = assay: Antibacterial activity against Enterococcus faecalis ATCC 31975 at 4 to 8 times MIC after 48 hrs by broth microdillution method; assay type: functional
Summary of the method: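 Single-step resistance selection. Cultures of 5 × 10^8 to 5 × 10^10 CFU/mL spread on TSA containing compound at 2×, 4× or 8× MIC and incubated aerobically at 37 °C for 48 h. Colony MICs rechecked by broth microdilution. Frequency calculated as resistant colonies per inoculum.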

HRT-18 cell line [6] = assay: Cytotoxicity against human HRT18 cells assessed as reduction in cell viability at 40 ug/ml after 24 hrs by MTS assay; assay type: cell-based; conditions: hrt-18, 24 h
Summary of the method: (§4)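 HRT-18 cells maintained in RPMI-1640 with 10% fetal horse serum at 37 °C, 5% CO2. Exposed to 5, 10, 20 or 40 μg/mL for 2 or 24 h, then MTS added and absorbance read at 490 nm. Viability expressed relative to untreated cells, n ≥ 3, one-way ANOVA with Dunnett's test.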

Pseudomonas aeruginosa [7] = assay: Antibacterial activity against Pseudomonas aeruginosa ATCC 15442 after 18 to 22 hrs in absence of colistin by broth microdilution method; assay type: functional
Enterococcus faecium [8] = assay: Antibacterial activity against vancomycin-resistant Enterococcus faecium ATCC 700221 after 18 to 22 hrs in absence of colistin by broth microdilution method; assay type: functional
Acinetobacter baumannii [9] = assay: Antibacterial activity against Acinetobacter baumanii ATCC 19606 after 18 to 22 hrs in absence of colistin by broth microdilution method; assay type: functional; conditions: ATCC 19606 = CIP 70.34 = JCM 6841; summary of the method: as §3
HRT-18 cell line [10] = assay: Cytotoxicity against human HRT18 cells assessed as reduction in cell viability at 20 ug/ml after 24 hrs by MTS assay; assay type: cell-based; conditions: hrt-18, 24 h; summary of the method: as §4
Klebsiella pneumoniae [11] = assay: Antibacterial activity against Klebsiella pneumoniae BAA-1706 after 18 to 22 hrs in presence of 1/4 times MIC colistin by broth microdilution method; assay type: functional; summary of the method: as §3
Escherichia coli [12] = assay: Antibacterial activity against Escherichia coli 1411 harboring delta-acrAB after 18 to 22 hrs in absence of colistin by broth microdilution method; assay type: functional
Enterococcus faecium [13] = assay: Antibacterial activity against Enterococcus faecium clinical isolates after 18 to 22 hrs by broth microdilution method; assay type: functional
Summary of the method: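 Enterococcus faecium grown in BHI. MIC by CLSI broth microdilution, 37 °C for 18–22 h. Lowest concentration with no visible growth taken as MIC, reported as MIC50 across the isolates.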

Enterococcus faecalis [14] = assay: Antibacterial activity against Enterococcus faecalis clinical isolates after 18 to 22 hrs by broth microdilution method; assay type: functional
Summary of the method: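 CLSI broth microdilution against panels of enterococcal isolates. E. faecalis grown in TSB, E. faecium in BHI, 37 °C for 18–22 h. MIC is the lowest concentration without visible growth. MIC50 is the value inhibiting 50% of isolates in each group.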

Enterococcus faecium [15] = assay: Bacteriostatic activity against vancomycin-resistant Enterococcus faecium ATCC 700221 assessed as reduction in CFU at 4 times MIC after 24 hrs; assay type: functional; summary of the method: as §1
Enterococcus faecium [16] = assay: Bactericidal activity against vancomycin-resistant Enterococcus faecium ATCC 700221 at 4 times MIC after 2 hrs by time-kill assay; assay type: functional; summary of the method: as §1
Enterococcus faecalis [17] = assay: Bactericidal activity against Enterococcus faecalis clinical isolates after 18 to 22 hrs by broth microdilution method; assay type: functional; summary of the method: as §2
Enterococcus faecalis [18] = assay: Antibacterial activity against vancomycin-resistant Enterococcus faecalis ATCC 51299 assessed as ratio of MIC after and before 6 serial passages measured after 18 hrs by broth microdillution method; assay type: functional
Summary of the method: (§5)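 Multi-step selection over 14 passages in two weeks. McFarland 0.5 inoculum diluted 1:300 in TSB (E. faecalis) or BHI (E. faecium) to 1 × 10^5 CFU/mL. Each passage reinoculated at ~5 × 10^5 CFU/mL from the sub-inhibitory well of the previous plate. Compounds serially diluted in triplicate, incubated ≥18 h at 37 °C, MIC read visually. Resistance defined as >4-fold MIC rise.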

HRT-18 cell line [19] = assay: Cytotoxicity against human HRT18 cells assessed as reduction in cell viability up to 40 ug/ml after 2 hrs by MTS assay; assay type: cell-based; conditions: hrt-18, 2 h; summary of the method: as §4
Enterobacter cloacae [20] = assay: Antibacterial activity against Enterobacter cloacae BAA-1154 after 18 to 22 hrs in absence of colistin by broth microdilution method; assay type: functional
Enterobacter cloacae [21] = assay: Antibacterial activity against Enterobacter cloacae BAA-1154 after 18 to 22 hrs in presence of 1/4 times MIC colistin by broth microdilution method; assay type: functional; summary of the method: as §3
Klebsiella pneumoniae [22] = assay: Antibacterial activity against Klebsiella pneumoniae BAA-1706 after 18 to 22 hrs in absence of colistin by broth microdilution method; assay type: functional
Enterococcus faecalis [23] = assay: Antibacterial activity against vancomycin-resistant Enterococcus faecalis ATCC 51299 assessed as ratio of MIC after and before 11 serial passages measured after 18 hrs by broth microdillution method; assay type: functional; summary of the method: as §5
Enterococcus faecium [24] = assay: Antibacterial activity against vancomycin-resistant Enterococcus faecium ATCC HM-968 assessed as ratio of MIC after and before 11 serial passages measured after 18 hrs by broth microdillution method; assay type: functional; summary of the method: as §5
Staphylococcus aureus = assay: Antibacterial against Methicillin-Resistant Staphylococcus aureus after 18 to 20 hrs by broth microdilution method; assay type: functional
Escherichia coli [25] = assay: Antibacterial activity against Escherichia coli O157:H7 ATCC 35150 after 18 to 22 hrs in absence of colistin by broth microdilution method; assay type: functional
Enterococcus faecium [26] = assay: Ratio of MBC50 to MIC50 for vancomycin-resistant Enterococcus faecium ATCC 700221; assay type: functional
Enterococcus faecalis [27] = assay: Synergistic antimicrobial activity against Enterococcus faecalis ATCC 49532 after 20 hrs in presence of ciprofloxacin by checkerboard assay; assay type: functional
Summary of the method: (§6)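 Checkerboard in TSB with a starting inoculum of 1×10^5 CFU/mL. Compound and antibiotic diluted from 2× or 4× MIC along perpendicular axes. Incubated 20 h at 37 °C. ΣFIC calculated: ≤0.5 synergy, >0.5 to <2 additive, 2–4 indifference, >4 antagonism.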

Enterococcus faecalis [28] = assay: Synergistic antimicrobial activity against Enterococcus faecalis ATCC 49533 after 20 hrs in presence of ciprofloxacin by checkerboard assay; assay type: functional; summary of the method: as §6
Enterococcus faecium [29] = assay: Bactericidal activity against Vancomycin-resistant Enterococcus faecium clinical isolates after 18 to 22 hrs by broth microdilution method; assay type: functional
Summary of the method: (§7)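 MBC follows the broth microdilution MIC. 5 μL aliquots spotted onto TSA (E. faecalis) or BHI agar (E. faecium), incubated 37 °C for 18–22 h. MBC is the concentration giving >99% reduction in bacterial count. MBC50 is the value for 50% of isolates.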

Escherichia coli [30] = assay: Antibacterial activity against Escherichia coli 1411 after 18 to 22 hrs in absence of colistin by broth microdilution method; assay type: functional; summary of the method: as §3
Enterococcus faecium [31] = assay: Ratio of MBC50 to MIC50 for Enterococcus faecium clinical isolates; assay type: functional
Summary of the method: (§8)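 MIC by CLSI broth microdilution in TSB (E. faecalis) or BHI (E. faecium), 37 °C for 18–22 h, taken as the lowest concentration without visible growth. For MBC, 5 μL aliquots were spotted onto TSA (E. faecalis) or BHI agar (E. faecium) and incubated 37 °C for 18–22 h; MBC is the concentration giving >99% drop in count. MIC50/MBC50 cover 50% of isolates.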

Enterococcus faecium [32] = assay: Antibacterial activity against vancomycin-resistant Enterococcus faecium ATCC HM-968 assessed as ratio of MIC after and before 3 serial passages measured after 18 hrs by broth microdillution method; assay type: functional
Summary of the method: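 Multi-step resistance selection: 0.5 McFarland suspension diluted 1:300 in BHI to a starting 1 × 10^5 CFU/mL. Broth microdilution MIC repeated for 14 passages over two weeks, each reseeded at ~5 × 10^5 CFU/mL from the sub-inhibitory well of the previous passage. Serial dilutions in triplicate, 37 °C for at least 18 h, MIC read visually. Resistance defined as a >4-fold MIC rise.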

Caenorhabditis elegans = assay: Toxicity in Caenorhabditis elegans AU37 assessed as worm survival at 20 ug/ml after 24 hrs by microscopic analysis; conditions: caenorhabditis elegans, 24 h
Summary of the method: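 Adult C. elegans AU37, 15–20 per well, exposed in triplicate to 10 or 20 μg/mL, with sterile water as negative control. Viability checked by microscopy. Result reported as percent viable worms after 24 h exposure.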

Enterococcus faecalis [33] = assay: Bacteriostatic activity against vancomycin-resistant Enterococcus faecalis HM-201 assessed as reduction in CFU at 4 times MIC after 24 hrs; assay type: functional; summary of the method: as §1
Enterococcus faecalis [34] = assay: Ratio of MBC50 to MIC50 for Enterococcus faecalis clinical isolates; assay type: functional; summary of the method: as §8
Enterococcus faecalis [35] = assay: Antibacterial activity against vancomycin-resistant Enterococcus faecalis ATCC 51299 after 14 serial passages measured after 18 hrs by broth microdillution method; assay type: functional; summary of the method: as §5
Enterococcus faecalis [36] = assay: Bactericidal activity against vancomycin-resistant Enterococcus faecalis clinical isolates after 18 to 22 hrs by broth microdilution method; assay type: functional; summary of the method: as §7

C/C(=N\NC(=N)N)c1sc(-c2ccc(-c3ccccc3)cc2)nc1C
Activity (Enterococcus faecium [1]): inactive
MBC50 (Enterococcus faecium [2]): 16 mg/L (≈ 45.8 µM)
MIC (Acinetobacter baumannii [3]): 1 mg/L
MIC (Pseudomonas aeruginosa [4]): 1 mg/L
Activity (Enterococcus faecalis [5]): Active
Activity (HRT-18 cell line [6]): Toxic
MIC (Pseudomonas aeruginosa [7]): > 128 mg/L
MIC (Enterococcus faecium [8]): 0.5 mg/L (≈ 1.43 µM)
MIC (Acinetobacter baumannii [9]): 8 mg/L (≈ 22.9 µM)
Activity (HRT-18 cell line [10]): Non-Toxic
MIC (Klebsiella pneumoniae [11]): 2 mg/L
MIC (Escherichia coli [12]): 4 mg/L (≈ 11.4 µM)
MIC50 (Enterococcus faecium [13]): 8 mg/L (≈ 22.9 µM)
MIC50 (Enterococcus faecalis [14]): 8 mg/L (≈ 22.9 µM)
Activity (Enterococcus faecium [15]): Active
Activity (Enterococcus faecium [16]): Active
MBC50 (Enterococcus faecalis [17]): 16 mg/L (≈ 45.8 µM)
Ratio (Enterococcus faecalis [18]): 1
Activity (HRT-18 cell line [19]): Non-Toxic
MIC (Enterobacter cloacae [20]): > 128 mg/L
MIC (Enterobacter cloacae [21]): 1 mg/L
MIC (Klebsiella pneumoniae [22]): > 128 mg/L
Ratio (Enterococcus faecalis [23]): 2
Ratio (Enterococcus faecium [24]): 1
MIC (Staphylococcus aureus): 1.3 to 5.6 mg/L (≈ 3.72 to 16 µM)
MIC (Escherichia coli [25]): > 128 mg/L
Ratio (Enterococcus faecium [26]): >4
fractional inhibitory concentration index (FICI) (Enterococcus faecalis [27]): 0.63 - 1
fractional inhibitory concentration index (FICI) (Enterococcus faecalis [28]): 0.63 - 1
MBC50 (Enterococcus faecium [29]): 16 mg/L (≈ 45.8 µM)

CC(=O)NC[C@H]1CN(c2ccc(N3CCOCC3)c(F)c2)C(=O)O1 [LINEZOLID]
MIC (Escherichia coli [30]): > 128 mg/L
Ratio (Enterococcus faecium [31]): >4
MBC50 (Enterococcus faecium [2]): 16 mg/L (≈ 47.4 µM)
MIC (Enterococcus faecium [8]): 0.5 mg/L (≈ 1.48 µM)
Ratio (Enterococcus faecium [32]): 1
MIC (Escherichia coli [12]): 8 mg/L (≈ 23.7 µM)
MIC50 (Enterococcus faecium [13]): 2 mg/L (≈ 5.93 µM)
Activity (Caenorhabditis elegans): Non-Toxic
Activity (Enterococcus faecalis [33]): Active
Activity (Enterococcus faecium [15]): Active
MBC50 (Enterococcus faecalis [17]): 64 mg/L (≈ 190 µM)
Ratio (Enterococcus faecalis [34]): >4
Activity (Enterococcus faecalis [35]): Active
MBC50 (Enterococcus faecalis [36]): 64 mg/L (≈ 190 µM)
MBC50 (Enterococcus faecium [29]): 128 mg/L (≈ 379 µM)
